From paper PMC9291822 (British Journal of Clinical Pharmacology, 2021)
Where two headings read alike, the source gives them in different places.

How the values were obtained:
[1] = format: in vivo, human; conditions: for AUCinf of metabolite, GM / AUCinf of metabolite, mean (SD) / AUClast of metabolite, GM / AUClast of metabolite, mean (SD) / Cmax of metabolite, GM / Cmax of metabolite, mean (SD) / Metabolite ratio of AUCinf, GM / Metabolite ratio of AUCinf, mean (SD) / Metabolite ratio of AUClast, GM / Metabolite ratio of AUClast, mean (SD) / Tmax of metabolite, median (range) / t½ of metabolite, GM / t½ of metabolite, mean (SD): after capmatinib single oral dose 200 mg
In short: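 Adults aged 18–75 with hepatic impairment (Child–Pugh A/B/C, also reclassified by NCI Organ Dysfunction Working Group criteria) or normal function, matched on age, weight and sex. Overnight fast (≥10 h), single oral 200 mg (2 × 100 mg tablets), fasting ≥4 h post-dose. Plasma sampled predose to 72 h; parent and metabolite measured by validated LC-MS/MS (LLOQ ~1.00 ng/mL). Noncompartmental analysis; GM ratios vs normal with 90% CIs.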

[2] = multiple dosing of capmatinib; cited from earlier work
[3] = mild (n = 6), listed as M16 (CMN288)
[4] = moderate (n = 8), listed as M16 (CMN288)
[5] = normal (n = 9), listed as M16 (CMN288)
[6] = severe (n = 6), listed as M16 (CMN288)

- AUCinf of metabolite, GM ([1]; mild (n = 6)): 2190 ng·h/mL
- AUCinf of metabolite, mean (SD) ([1]; mild (n = 6)): 2300 (691) ng × h/mL
- AUClast of metabolite, GM ([1]; mild (n = 6)): 2150 ng·h/mL
- AUClast of metabolite, mean (SD) ([1]; mild (n = 6)): 2250 (677) ng × h/mL
- Cmax of metabolite, GM ([1]; mild (n = 6)): 423 ng/mL
- Cmax of metabolite, mean (SD) ([1]; mild (n = 6)): 492 (272) ng/mL
- Metabolite ratio of AUCinf, GM ([1]; mild (n = 6)): 0.440 (23.8) fold
- Metabolite ratio of AUCinf, mean (SD) ([1]; mild (n = 6)): 0.450 (0.0988) fold
- Metabolite ratio of AUClast, GM ([1]; mild (n = 6)): 0.437 (24.1) fold
- Metabolite ratio of AUClast, mean (SD) ([1]; mild (n = 6)): 0.447 (0.100) fold
- Tmax of metabolite, median (range) ([1]; mild (n = 6)): 1.00 (1.00–2.00) h
- t½ of metabolite, GM ([1]; mild (n = 6)): 6.84 h
- t½ of metabolite, mean (SD) ([1]; mild (n = 6)): 7.86 (5.49) h
- Metabolite ratio of AUCinf, GM [1, 3]: 0.440 fold
- Metabolite ratio of AUClast, GM [1, 3]: 0.437 fold
- AUCinf of metabolite, GM ([1]; moderate (n = 8)): 3400 ng·h/mL
- AUCinf of metabolite, mean (SD) ([1]; moderate (n = 8)): 3850 (2490) ng × h/mL
- AUClast of metabolite, GM ([1]; moderate (n = 8)): 3370 ng·h/mL
- AUClast of metabolite, mean (SD) ([1]; moderate (n = 8)): 3830 (2490) ng × h/mL
- Cmax of metabolite, GM ([1]; moderate (n = 8)): 587 ng/mL
- Cmax of metabolite, mean (SD) ([1]; moderate (n = 8)): 738 (645) ng/mL
- Metabolite ratio of AUCinf, GM ([1]; moderate (n = 8)): 0.573 (67.7) fold
- Metabolite ratio of AUCinf, mean (SD) ([1]; moderate (n = 8)): 0.680 (0.443) fold
- Metabolite ratio of AUClast, GM ([1]; moderate (n = 8)): 0.573 (68.0) fold
- Metabolite ratio of AUClast, mean (SD) ([1]; moderate (n = 8)): 0.680 (0.445) fold
- Tmax of metabolite, median (range) ([1]; moderate (n = 8)): 1.00 (1.00–3.00) h
- t½ of metabolite, GM ([1]; moderate (n = 8)): 6.42 h
- t½ of metabolite, mean (SD) ([1]; moderate (n = 8)): 7.32 (5.16) h
- Metabolite ratio of AUCinf, GM [1, 4]: 0.573 fold
- Metabolite ratio of AUClast, GM [1, 4]: 0.573 fold
- AUCinf of metabolite, GM ([1]; normal (n = 9)): 4560 ng·h/mL
- AUCinf of metabolite, mean (SD) ([1]; normal (n = 9)): 4820 (1880) ng × h/mL
- AUClast of metabolite, GM ([1]; normal (n = 9)): 4520 ng·h/mL
- AUClast of metabolite, mean (SD) ([1]; normal (n = 9)): 4780 (1880) ng × h/mL
- Cmax of metabolite, GM ([1]; normal (n = 9)): 1010 ng/mL
- Cmax of metabolite, mean (SD) ([1]; normal (n = 9)): 1050 (328) ng/mL
- Metabolite ratio of AUCinf, GM ([1]; normal (n = 9)): 0.704 (24.1) fold
- Metabolite ratio of AUCinf, mean (SD) ([1]; normal (n = 9)): 0.722 (0.181) fold
- Metabolite ratio of AUClast, GM ([1]; normal (n = 9)): 0.702 (24.0) fold
- Metabolite ratio of AUClast, mean (SD) ([1]; normal (n = 9)): 0.720 (0.180) fold
- Tmax of metabolite, median (range) ([1]; normal (n = 9)): 1.50 (1.00–2.00) h
- t½ of metabolite, GM ([1]; normal (n = 9)): 9.96 h
- t½ of metabolite, mean (SD) ([1]; normal (n = 9)): 11.4 (6.92) h
- Metabolite ratio of AUCinf, GM [1, 5]: 0.704 fold
- Metabolite ratio of AUClast, GM [1, 5]: 0.702 fold
- AUCinf of metabolite, GM ([1]; severe (n = 6)): 2130 ng·h/mL
- AUCinf of metabolite, mean (SD) ([1]; severe (n = 6)): 2350 (1200) ng × h/mL
- AUClast of metabolite, GM ([1]; severe (n = 6)): 2110 ng·h/mL
- AUClast of metabolite, mean (SD) ([1]; severe (n = 6)): 2330 (1210) ng × h/mL
- Cmax of metabolite, GM ([1]; severe (n = 6)): 262 ng/mL
- Cmax of metabolite, mean (SD) ([1]; severe (n = 6)): 287 (130) ng/mL
- Metabolite ratio of AUCinf, GM ([1]; severe (n = 6)): 0.266 (32.2) fold
- Metabolite ratio of AUCinf, mean (SD) ([1]; severe (n = 6)): 0.276 (0.0802) fold
- Metabolite ratio of AUClast, GM ([1]; severe (n = 6)): 0.264 (32.2) fold
- Metabolite ratio of AUClast, mean (SD) ([1]; severe (n = 6)): 0.274 (0.0795) fold
- Tmax of metabolite, median (range) ([1]; severe (n = 6)): 3.00 (1.50–6.00) h
- t½ of metabolite, GM ([1]; severe (n = 6)): 5.87 h
- t½ of metabolite, mean (SD) ([1]; severe (n = 6)): 5.93 (0.907) h
- Metabolite ratio of AUCinf, GM [1, 6]: 0.266 fold
- Metabolite ratio of AUClast, GM [1, 6]: 0.264 fold
- decrease in metabolite GM AUCinf vs. normal group ([1]; mild group): 52.0%
- decrease in metabolite GM AUClast vs. normal group ([1]; mild group): 52.4%
- decrease in metabolite GM Cmax vs. normal group ([1]; mild group): 58.1%
- decrease in metabolite GM t1/2 vs. normal group ([1]; mild group): 31.3%
- decrease in metabolite GM AUCinf vs. normal group ([1]; moderate group): 25.4%
- decrease in metabolite GM AUClast vs. normal group ([1]; moderate group): 25.4%
- decrease in metabolite GM Cmax vs. normal group ([1]; moderate group): 41.9%
- decrease in metabolite GM t1/2 vs. normal group ([1]; moderate group): 35.5%
- decrease in metabolite GM AUCinf vs. normal group ([1]; severe group): 53.3%
- decrease in metabolite GM AUClast vs. normal group ([1]; severe group): 53.3%
- decrease in metabolite GM Cmax vs. normal group ([1]; severe group): 74.1%
- decrease in metabolite GM t1/2 vs. normal group ([1]; severe group): 41.1%
- decrease in metabolite GM AUCinf and AUClast vs. normal hepatic function ([1]; the 3 hepatic impairment groups): 25–53%
SMILES: CNC(=O)c1ccc(-c2nn3c(Cc4ccc5ncccc5c4)cnc3[nH]c2=O)cc1F [CMN288]
- accumulation of metabolite after multiple dosing [2]: does not accumulate
